Measured values published in ChEMBL document CHEMBL1136904, “Histone deacetylase inhibitors with a primary amide zinc binding group display antitumor activity in xenograft model” (Bioorg Med Chem Lett, 2009).
pIC50: −log10 of the molar value. The source made the active and inactive calls.

What was measured:
Histone deacetylase 1 = Histone deacetylase 1 (Homo sapiens, UniProt Q13547); experiment: Inhibition of C-terminal FLAG tagged HDAC1
HeLa = experiment: Antiproliferative activity against human HeLa cells after 72 hrs by celltiter-blue cell viability assay; type: functional, cell-based
Summary of the method: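 72 h proliferation assay in HeLa cervical cancer cells, giving IC50; means of two or more experiments.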

Histone deacetylase 2 = Histone deacetylase 2 (Homo sapiens, UniProt Q92769); experiment: Inhibition of C-terminal FLAG tagged HDAC2
Histone deacetylase 2, sequence (Q92769 whole entry): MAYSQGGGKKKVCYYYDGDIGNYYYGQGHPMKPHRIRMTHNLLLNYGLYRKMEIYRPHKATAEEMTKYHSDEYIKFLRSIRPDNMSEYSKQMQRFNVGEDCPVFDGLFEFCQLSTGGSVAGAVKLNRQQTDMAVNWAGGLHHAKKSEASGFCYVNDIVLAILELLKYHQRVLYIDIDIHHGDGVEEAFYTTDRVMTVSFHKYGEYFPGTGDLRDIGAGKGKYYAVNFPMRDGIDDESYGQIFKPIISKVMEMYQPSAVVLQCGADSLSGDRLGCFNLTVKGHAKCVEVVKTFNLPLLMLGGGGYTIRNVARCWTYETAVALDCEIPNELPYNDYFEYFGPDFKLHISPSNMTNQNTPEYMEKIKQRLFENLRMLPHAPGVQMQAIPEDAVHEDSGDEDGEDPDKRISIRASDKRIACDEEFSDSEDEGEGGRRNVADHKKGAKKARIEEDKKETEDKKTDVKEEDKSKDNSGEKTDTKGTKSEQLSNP

[1] = target: T1, Protein deacetylase HDAC6 (Homo sapiens, UniProt Q9UBN7); experiment: Inhibition of C-terminal FLAG tagged HDAC6
T1 sequence (Q9UBN7 whole entry): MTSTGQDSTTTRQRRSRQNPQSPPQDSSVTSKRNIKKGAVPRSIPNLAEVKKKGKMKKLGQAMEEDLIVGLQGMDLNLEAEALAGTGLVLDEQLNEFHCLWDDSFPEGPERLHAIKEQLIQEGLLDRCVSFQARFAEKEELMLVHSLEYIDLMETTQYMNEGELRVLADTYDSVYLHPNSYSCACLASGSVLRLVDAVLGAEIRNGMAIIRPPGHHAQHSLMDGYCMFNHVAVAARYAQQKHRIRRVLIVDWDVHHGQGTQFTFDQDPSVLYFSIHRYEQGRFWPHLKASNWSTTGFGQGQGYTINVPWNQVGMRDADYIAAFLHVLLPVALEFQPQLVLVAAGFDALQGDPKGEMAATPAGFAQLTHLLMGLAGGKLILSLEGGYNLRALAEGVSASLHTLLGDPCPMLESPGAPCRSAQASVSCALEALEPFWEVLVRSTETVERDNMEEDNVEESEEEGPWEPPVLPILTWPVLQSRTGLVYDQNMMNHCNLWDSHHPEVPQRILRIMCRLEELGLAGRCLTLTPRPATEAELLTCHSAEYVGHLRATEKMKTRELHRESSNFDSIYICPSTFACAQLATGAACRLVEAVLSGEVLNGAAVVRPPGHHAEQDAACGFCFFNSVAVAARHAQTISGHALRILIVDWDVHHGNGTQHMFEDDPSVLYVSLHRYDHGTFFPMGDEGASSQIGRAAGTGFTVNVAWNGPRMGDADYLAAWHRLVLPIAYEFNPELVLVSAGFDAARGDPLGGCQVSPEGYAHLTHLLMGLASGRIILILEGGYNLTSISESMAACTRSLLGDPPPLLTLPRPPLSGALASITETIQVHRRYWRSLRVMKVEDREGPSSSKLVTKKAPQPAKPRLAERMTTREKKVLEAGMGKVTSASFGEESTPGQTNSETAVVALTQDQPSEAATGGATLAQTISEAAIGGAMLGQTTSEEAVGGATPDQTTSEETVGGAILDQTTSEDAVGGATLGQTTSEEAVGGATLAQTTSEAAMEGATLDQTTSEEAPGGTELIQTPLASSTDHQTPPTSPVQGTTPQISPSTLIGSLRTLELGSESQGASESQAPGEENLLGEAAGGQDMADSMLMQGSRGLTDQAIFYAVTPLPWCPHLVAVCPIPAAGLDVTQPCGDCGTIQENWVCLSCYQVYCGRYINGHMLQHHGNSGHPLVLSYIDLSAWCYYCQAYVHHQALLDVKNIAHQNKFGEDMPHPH

[2] = Toxicity in ip dosed mouse assessed as maximum tolerated dose administered daily for 2 weeks; type: organism-based; settings: in vivo
Summary of the method: (§1)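 Preliminary tolerability study in mice, with intraperitoneal dosing once daily for 2 weeks. The maximum tolerated dose was defined as the dose giving no mortality and body weight loss below 5%.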

A549 = experiment: Antiproliferative activity against human A549 cells after 72 hrs by celltiter-blue cell viability assay; type: functional, cell-based; settings: A549, 72 h
Histone deacetylase 8 = target: T2, Histone deacetylase 8 (Homo sapiens, UniProt Q9BY41); experiment: Inhibition of His-tagged HDAC8 catalytic domain expressed in Escherichia coli
T2 sequence (Q9BY41 whole entry): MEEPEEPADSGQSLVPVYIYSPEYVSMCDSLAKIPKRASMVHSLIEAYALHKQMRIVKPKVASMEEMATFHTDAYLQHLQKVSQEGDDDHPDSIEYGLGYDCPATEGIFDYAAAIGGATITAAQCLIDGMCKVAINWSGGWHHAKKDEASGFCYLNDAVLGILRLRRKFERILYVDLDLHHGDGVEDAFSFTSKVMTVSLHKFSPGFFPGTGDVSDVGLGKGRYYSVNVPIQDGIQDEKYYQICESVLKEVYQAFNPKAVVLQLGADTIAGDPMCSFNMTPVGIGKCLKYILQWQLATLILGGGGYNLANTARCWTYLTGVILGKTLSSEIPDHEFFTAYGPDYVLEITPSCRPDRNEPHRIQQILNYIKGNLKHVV

HCT-116 [3] = experiment: Antiproliferative activity against human HCT116 cells after 72 hrs by celltiter-blue cell viability assay; type: functional, cell-based; settings: HCT-116, 72 h
Histone deacetylase 3 = Histone deacetylase 3 (Homo sapiens, UniProt O15379); experiment: Inhibition of C-terminal FLAG tagged HDAC3
Histone deacetylase 3, sequence (O15379 whole entry, the tested form may be a part): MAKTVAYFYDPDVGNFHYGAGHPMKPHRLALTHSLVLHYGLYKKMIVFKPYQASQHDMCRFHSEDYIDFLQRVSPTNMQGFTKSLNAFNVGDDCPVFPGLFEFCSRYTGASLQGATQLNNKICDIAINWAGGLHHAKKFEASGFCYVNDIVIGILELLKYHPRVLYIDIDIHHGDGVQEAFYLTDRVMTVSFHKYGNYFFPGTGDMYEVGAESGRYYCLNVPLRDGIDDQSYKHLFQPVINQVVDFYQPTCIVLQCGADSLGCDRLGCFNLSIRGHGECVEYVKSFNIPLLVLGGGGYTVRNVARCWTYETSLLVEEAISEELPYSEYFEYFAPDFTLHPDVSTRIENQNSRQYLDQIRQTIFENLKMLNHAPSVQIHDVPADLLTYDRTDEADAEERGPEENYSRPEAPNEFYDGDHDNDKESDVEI

Histone deacetylase 4 = Histone deacetylase 4 (Homo sapiens, UniProt P56524); experiment: Inhibition of His-tagged HDAC4 catalytic domain expressed in Escherichia coli
Histone deacetylase 4, sequence (P56524 whole entry, the tested form may be a part): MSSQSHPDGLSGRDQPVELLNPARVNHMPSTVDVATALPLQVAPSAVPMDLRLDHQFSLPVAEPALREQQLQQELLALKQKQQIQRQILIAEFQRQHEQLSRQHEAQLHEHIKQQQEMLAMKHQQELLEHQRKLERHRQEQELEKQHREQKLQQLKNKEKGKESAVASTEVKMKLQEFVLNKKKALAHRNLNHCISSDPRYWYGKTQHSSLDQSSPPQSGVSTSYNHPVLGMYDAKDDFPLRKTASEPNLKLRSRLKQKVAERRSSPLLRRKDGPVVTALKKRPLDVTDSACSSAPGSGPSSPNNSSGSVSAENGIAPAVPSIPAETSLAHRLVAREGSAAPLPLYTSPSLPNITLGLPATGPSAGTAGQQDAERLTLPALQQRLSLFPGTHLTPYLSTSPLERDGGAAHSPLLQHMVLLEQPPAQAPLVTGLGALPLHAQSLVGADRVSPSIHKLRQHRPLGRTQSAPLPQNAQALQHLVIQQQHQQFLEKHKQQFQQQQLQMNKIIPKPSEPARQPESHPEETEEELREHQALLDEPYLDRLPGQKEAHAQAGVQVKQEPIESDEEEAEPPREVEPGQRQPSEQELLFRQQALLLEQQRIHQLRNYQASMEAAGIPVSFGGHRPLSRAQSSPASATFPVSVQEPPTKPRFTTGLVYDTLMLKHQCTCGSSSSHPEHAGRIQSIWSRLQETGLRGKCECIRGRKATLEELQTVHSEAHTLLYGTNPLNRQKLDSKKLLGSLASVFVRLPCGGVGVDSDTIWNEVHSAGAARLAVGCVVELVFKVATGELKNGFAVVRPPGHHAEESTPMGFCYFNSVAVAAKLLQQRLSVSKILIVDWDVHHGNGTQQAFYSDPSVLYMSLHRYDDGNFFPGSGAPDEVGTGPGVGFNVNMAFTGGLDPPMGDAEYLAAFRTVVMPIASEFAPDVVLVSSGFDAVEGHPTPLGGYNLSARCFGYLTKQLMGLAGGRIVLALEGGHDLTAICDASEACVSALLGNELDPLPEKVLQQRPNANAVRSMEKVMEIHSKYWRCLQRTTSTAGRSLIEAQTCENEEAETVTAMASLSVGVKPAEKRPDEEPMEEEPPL

Mus musculus [4] = experiment: Toxicity in mouse assessed as mortality at 100 mg/kg, ip administered daily for 2 weeks; type: organism-based; design: dose 100 mg/kg, route intraperitoneal; settings: in vivo, 336 h; summary of the method: as §1
Mus musculus [5] = experiment: Toxicity in mouse assessed as body weight loss at 100 mg/kg, ip administered daily for 2 weeks; type: organism-based; design: dose 100 mg/kg, route intraperitoneal; settings: in vivo, 336 h
Summary of the method: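 Preliminary MTD study in mice. Intraperitoneal dosing once daily for 2 weeks, tracking mortality and body weight loss. Tolerated dose defined as no mortality and body weight loss below 5%.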

Mus musculus [6] = experiment: Toxicity against human HCT116 cells xenografted nude mouse assessed as body weight loss at 100 mg/kg, ip administered once daily for 18 days; type: organism-based, HCT-116; design: dose 100 mg/kg, route intraperitoneal; settings: in vivo, 432 h
HCT-116 [7] = experiment: Antitumor activity against human HCT116 cells xenografted nude mouse assessed as tumor growth inhibition at 100 mg/kg, ip administered once daily for 18 days relative to control; type: functional; settings: HCT-116, ip, 432 h, route intraperitoneal, read-out: TGI
Summary of the method: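 HCT116 human colon carcinoma xenografts in nude mice, 12 per group. Dosed intraperitoneally once daily for 18 days and compared with vehicle-treated animals. Tumor growth followed over time and reported as mean ± SEM.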

Mus musculus [8] = experiment: Increase in histone acetylation in human HCT116 cells xenografted nude mouse at 100 mg/kg, ip measured for 24 hrs; type: functional, organism-based; design: dose 100 mg/kg; settings: HCT-116
Summary of the method: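 Target engagement in nude mice bearing HCT116 xenografts, 4 per group. Single ip dose of 100 mpk, with vehicle controls. Histone acetylation measured in tumor biopsies at time points after administration and reported as mean ± SEM.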

Mus musculus [9] = experiment: Toxicity against human HCT116 cells xenografted nude mouse assessed as body weight loss at 150 mg/kg, ip administered once daily for 18 days; type: organism-based, HCT-116; design: dose 150 mg/kg, route intraperitoneal; settings: in vivo, 432 h
[10] = Intrinsic clearance in human microsomes in presence of UDPGA; type: ADME, Microsome
Summary of the method: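 Glucuronidation measured in human microsomes in the presence of UDPGA. Intrinsic clearance expressed as µL/min/mg protein.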

[11] = Intrinsic clearance in rat liver microsomes in presence of NADPH; type: ADME, Microsome
Summary of the method: (§2)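 Metabolic stability measured in liver microsomes (rat, human, dog) in the presence of NADPH. Intrinsic clearance expressed as µL/min/mg protein.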

[12] = Intrinsic clearance in dog liver microsomes in presence of NADPH; type: ADME, Canis lupus familiaris, Microsome; summary of the method: as §2
[13] = Intrinsic clearance in human liver microsomes in presence of NADPH; type: ADME, Microsome; summary of the method: as §2

Histone deacetylase 1, sequence (Q13547 whole entry): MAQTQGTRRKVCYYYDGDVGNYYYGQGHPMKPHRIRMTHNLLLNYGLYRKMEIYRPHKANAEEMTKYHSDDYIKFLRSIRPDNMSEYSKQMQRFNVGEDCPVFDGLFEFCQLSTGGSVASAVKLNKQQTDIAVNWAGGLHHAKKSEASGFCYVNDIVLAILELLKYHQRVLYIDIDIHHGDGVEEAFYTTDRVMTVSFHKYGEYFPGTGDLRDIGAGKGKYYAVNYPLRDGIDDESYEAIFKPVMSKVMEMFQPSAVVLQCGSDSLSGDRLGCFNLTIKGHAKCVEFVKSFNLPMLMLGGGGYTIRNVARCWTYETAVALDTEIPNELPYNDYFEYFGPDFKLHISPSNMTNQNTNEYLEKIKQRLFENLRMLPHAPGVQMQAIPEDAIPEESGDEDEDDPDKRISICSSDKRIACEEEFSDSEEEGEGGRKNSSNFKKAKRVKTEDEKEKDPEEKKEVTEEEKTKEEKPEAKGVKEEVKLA

Row | SMILES | pIC50 (Histone deacetylase 1) | pIC50 (HeLa) | other results
1 | CCNC(=O)CCCCC[C@H](NC(=O)Cc1c(C)[nH]c2ccc(OC)cc12)c1ncc(-c2ccc3ccccc3c2)[nH]1 | 7.18 | 5.57 | –
2 | COc1ccc2[nH]c(C)c(CC(=O)N[C@@H](CCCCCC(=O)NO)c3ncc(-c4ccc5ccccc5c4)[nH]3)c2c1 | 8.52 | 6.74 | –
3 | COc1ccc2[nH]c(C)c(CC(=O)N[C@@H](CCCCCC(N)=O)c3ncc(-c4ccc5ccccc5c4)[nH]3)c2c1 | – | 6.36 | pIC50 (Histone deacetylase 2): 6.80; pIC50 [1]: 6.92; MTD at 336 h [2]: 100 mg/kg; pIC50 (A549): 5.45; pIC50 (Histone deacetylase 8): < 5.30; pIC50 (HCT-116 [3]): 6.07; pIC50 (Histone deacetylase 3): 6.60; pIC50 (Histone deacetylase 4): < 5.00; Activity (Mus musculus [4]): Non-toxic; Activity (Mus musculus [5]): < 5%; Activity (Mus musculus [6]): < 5%; inhibition in vivo at 100 mg/kg (HCT-116 [7]): 29%; Activity (Mus musculus [8]): Active
4 | COc1ccc2[nH]c(C)c(CC(=O)N[C@@H](CCCCCC(=O)NS(C)(=O)=O)c3ncc(-c4ccc5ccccc5c4)[nH]3)c2c1 | 7.33 | 5.10 | –
5 | COc1ccc2[nH]c(C)c(CC(=O)N[C@@H](CCCCCC(=O)NCc3ccccc3)c3ncc(-c4ccc5ccccc5c4)[nH]3)c2c1 | 6.00 | 5.17 | –
6 | CNC(=O)CCCCC[C@H](NC(=O)Cc1c(C)[nH]c2ccc(OC)cc12)c1ncc(-c2ccc3ccccc3c2)[nH]1 | 6.92 | 5.77 | –
7 | O=C(O)CCCCC[C@H](NC(=O)c1cncs1)c1ncc(-c2ccc3ccccc3c2)[nH]1 | 7.64 | 5.24 | –
8 | COc1ccc2[nH]c(C)c(CC(=O)N[C@@H](CCCCCC(=O)Nc3ccccc3N)c3ncc(-c4ccc5ccccc5c4)[nH]3)c2c1 | 6.96 | 5.87 | –
9 | O=C(CCCCCCC(=O)Nc1ccccc1)NO [VORINOSTAT] | – | – | Activity (Mus musculus [9]): < 5%
10 | CONC(=O)CCCCC[C@H](NC(=O)Cc1c(C)[nH]c2ccc(OC)cc12)c1ncc(-c2ccc3ccccc3c2)[nH]1 | 7.47 | 6.18 | –
11 | COc1ccc2[nH]c(C)c(CC(=O)N[C@@H](CCCCCC(=O)NS(=O)(=O)C(F)(F)F)c3ncc(-c4ccc5ccccc5c4)[nH]3)c2c1 | 7.03 | 4.47 | –
12 | COc1ccc2[nH]c(C)c(CC(=O)N[C@@H](CCCCCC(=O)N(C)C)c3ncc(-c4ccc5ccccc5c4)[nH]3)c2c1 | 6.77 | 5.42 | –
13 | COc1ccc2[nH]c(C)c(CC(=O)N[C@@H](CCCCCC(=O)O)c3ncc(-c4ccc5ccccc5c4)[nH]3)c2c1 | 7.55 | 6.41 | microsomal CLint [10]: 24 µL/min/mg; microsomal CLint [11]: 177 µL/min/mg; microsomal CLint [12]: 3 µL/min/mg; microsomal CLint [13]: 9 µL/min/mg
14 | CN1CC[C@@H](C(=O)N[C@@H](CCCCCC(=O)O)c2ncc(-c3ccc4ccccc4c3)[nH]2)C1 | 7.14 | < 4.60 | –
15 | O=C(O)CCCCC[C@H](NS(=O)(=O)c1ccccc1[N+](=O)[O-])c1ncc(-c2ccc3ccccc3c2)[nH]1 | 7.72 | 5.16 | –
16 | CCC(=O)CCCCC[C@H](NC(=O)Cc1c(C)[nH]c2ccc(OC)cc12)c1ncc(-c2ccc3ccccc3c2)[nH]1 | 7.57 | 6.70 | –
17 | COc1ccc2[nH]c(C)c(CC(=O)N[C@@H](CCCCCC(=O)Nc3nncs3)c3ncc(-c4ccc5ccccc5c4)[nH]3)c2c1 | 6.46 | 5.33 | –
18 | COc1ccc2[nH]c(C)c(CC(=O)N[C@@H](CCCCCC(C)=O)c3ncc(-c4ccccc4)[nH]3)c2c1 | 7.57 | – | –
19 | CN1CC[C@H](C(=O)N[C@@H](CCCCCC(=O)O)c2ncc(-c3ccc4ccccc4c3)[nH]2)C1 | 7.40 | < 4.60 | –
20 | CN1CCC(C(=O)N[C@@H](CCCCCC(=O)O)c2ncc(-c3ccc4ccccc4c3)[nH]2)CC1 | 7.46 | 4.46 | –
21 | COc1ccc2[nH]c(C)c(CC(=O)N[C@@H](CCCCCC(=O)NC(C)C)c3ncc(-c4ccc5ccccc5c4)[nH]3)c2c1 | 6.32 | 4.92 | –
22 | COc1ccc2[nH]c(C)c(CC(=O)N[C@@H](CCCCCC(=O)Nc3ccccc3)c3ncc(-c4ccc5ccccc5c4)[nH]3)c2c1 | 6.70 | 5.23 | –
23 | CCC(=O)CCCCC[C@@H]1NC(=O)[C@H]2CCCCN2C(=O)[C@H]([C@@H](C)CC)NC(=O)[C@H](Cc2cn(OC)c3ccccc23)NC1=O [APICIDIN] | – | 6.54 | –
24 | CN(C)S(=O)(=O)N[C@@H](CCCCCC(=O)O)c1ncc(-c2ccc3ccccc3c2)[nH]1 | 6.66 | 4.58 | –
